# Data published in ChEMBL document CHEMBL1124291, “New actinomycin D analogues as superior chemotherapeutic agents against primary and advanced colon tumors and colon xenografts in nude mice” (J Med Chem, 1988).
# What was measured:
# [1] = species on record: Rattus norvegicus; assay: DNA-cleaving ability expressed as % of closed circular pBR322 DNA cleaved at 100 uM conc 100 uM; assay type: functional
# In short: (§1)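 pBR322 DNA (200 μM nucleotides) in 10 mM Tris·HCl pH 7.8 and 50 mM NaCl, with 4 mM Na₂S₂O₄ and 100 μM FeCl₂. Incubated with drug for 1 h at 20 °C, kept air-saturated. Supercoiled and open-circular forms were separated by agarose gel electrophoresis, stained with ethidium bromide and quantitated by densitometry. % cleaved was calculated from the open- and closed-circular amounts.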
# [2] = tested on: P388 (Mus musculus); assay: Percent of the protein conjugates isolated from incubation mixture containing tumor cell homogenate(T)
# [3] = species on record: Rattus norvegicus; assay: Percent of the unconverted isolated from incubation mixture containing rat microsomes; assay type: functional
# In short: (§2)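 Tritiated analogues were incubated with two systems. (T) sonicated P388 cell homogenates, 37 °C for 16 h. (M) liver microsomes from phenobarbital-induced rats, 6 h with an NADPH-generating system (glucose-6-phosphate dehydrogenase plus glucose 6-phosphate). Metabolites and water-soluble conjugates were isolated, separated by HPLC and expressed as percentages.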
# [4] = tested on: MC-38; assay: Mean survival time of treated / untreated group x100. (number of over 100-day survivors/number of total mice in the group) at a dose 0.30 mg/kg; assay type: functional, Mus musculus; conditions: dose 0.3 mg/kg
# In short: (§3)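 CDF1 mice were implanted sc on day 0 with colon 38 adenocarcinoma fragments (70 mg) and given iv drug on days 1, 5 and 9. %T/C = median survival of treated / untreated × 100. Number of mice surviving over 100 days / group total is given in parentheses.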
# [5] = tested on: B16; assay: in vivo Antitumor activity against B16 melanoma cells at dose 300 ug/Kg /inj measured as Mean survival time (MST); assay type: functional, Mus musculus
# In short: (§4)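 BDF1 mice in groups of nine were implanted ip on day 0 with 0.2 mL of 1:5 (w/v) B16 melanoma brei; drugs were given ip. Survival is reported as median survival time in days with range, and as %ILS, with survivors counted on day 65 out of total injected.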
# [6] = tested on: P388 (Mus musculus); assay: Percent of the tissue bound conjugates isolated from incubation mixture containing tumor cell homogenate(T)
# [7] = tested on: MC-38; assay: Number of toxic deaths/number of mice in a group of non tumored mice treated in parallel with the tumor-bearing mice and observed for 100 days at a dose 0.60 mg/Kg; value given as 1/9; assay type: toxicity; conditions: mouse, in vivo, 0.6 mg/kg, 2400 h
# In short: (§5)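 Non-tumored CDF1 mice were treated in parallel with colon 38 tumor-bearing mice: iv injections on days 1, 5 and 9, groups of nine. Deaths were counted over 100 days of observation and reported as toxic deaths / mice in group.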
# [8] = tested on: HT-29; assay: 50% inhibition of incorporationf precursor [3H]thymidine into DNA HT-29 cell lines; assay type: functional, cell-based; conditions: Homo sapiens, HT-29, 2 h
# In short: (§6)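 HT-29 colon carcinoma monolayers, 10^4 cells per well, five wells per concentration. Drug exposure lasted 2 h, with [³H]thymidine and [2-¹⁴C]uridine (0.5 μCi each) added for the last hour. Cells were washed, trypsinized, counted and precipitated onto glass-fiber filters with 10% TCA. Acid-precipitable radioactivity was measured. IC50 is the concentration inhibiting 50% of incorporation; data are averages of replicate experiments.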
# [9] = tested on: P388 (Mus musculus); assay: Percent of the unconverted isolated from incubation mixture containing tumor cell homogenate(T)
# [10] = tested on: P388; assay: Antitumor activity in P388/ADR (adriamycin resistant) in male BDF1 mice measured as optimal dose at dose 0.10-1.0 mg/kg/ inj, inp
# [11] = species on record: Rattus norvegicus; assay: Percent of the SAD isolated from incubation mixture containing rat micro somes, after 20.0 min
# [12] = tested on: HT-29; assay: 50% inhibition of incorporationf precursor [3H]thymidine into RNA HT-29 cell lines; assay type: functional, cell-based; conditions: Homo sapiens, HT-29, 2 h; in the assay text read “[14C]uridine” for “[3H]thymidine”; in short: as §6
# [13] = tested on: P388; assay: 50% inhibition of incorporation of precursor [3H]thymidine into DNA P388 cell lines; assay type: functional, cell-based; conditions: Mus musculus, P388, 2 h
# [14] = species on record: Rattus norvegicus; assay: The formation of adrenochrome from epinephrine in the presence of SOD(super oxide dismutase); + denotes ' Inhibited'; assay type: functional
# In short: (§7)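 Drug-stimulated superoxide generation with rat liver microsomal enzymes and NADPH as cofactor. NADPH oxidation was read at 340 nm. Adrenochrome formed from epinephrine was read at 480 nm, with or without superoxide dismutase. % stimulation = [(drug-stimulated rate − basal rate)/basal rate] × 100. Values are mean ± standard error of triplicate analyses.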
# [15] = tested on: B16; assay: in vivo Antitumor activity against B16 melanoma cells at a optimal dose 300 ug/Kg /inj measured as %ILS (%increase life span); assay type: functional; conditions: Mus musculus; in short: as §4
# [16] = species on record: Rattus norvegicus; assay: DNA-cleaving ability expressed as % of closed circular pBR322 DNA cleaved […] conc 50 uM; assay type: functional; in short: as §1
# [17] = tested on: MC-38; assay: Activity against advanced carcinoma C38 Tumor in CDF1 Mice at dose 0.30 mg/ kg measured as % inhibition of tumor; assay type: functional; conditions: Mus musculus
# [18] = species on record: Rattus norvegicus; assay: Percent of the protein conjugates isolated from incubation mixture containing rat microsomes; assay type: functional; in short: as §2
# [19] = tested on: P388; assay: 50% inhibition of incorporation precursor [14C]uridine into RNA P388 cell lines; assay type: functional, cell-based; conditions: Mus musculus
# [20] = tested on: MC-38; assay: Mean survival time of treated / untreated group x100. (number of over 100-day survivors/number of total mice in the group) at a dose 1.20 mg/kg; assay type: functional, Mus musculus; conditions: dose 1.2 mg/kg; in short: as §3
# [21] = species on record: Rattus norvegicus; assay: Stimulation of NADPH oxidation in the presence of rat liver microsomes; assay type: functional; in short: as §7
# [22] = tested on: P388 (Mus musculus); assay: Percent of the unidentified metabolites isolated from incubation mixture containing tumor cell homogenate(T)
# [23] = tested on: MC-38; assay: Activity against advanced carcinoma C38 Tumor in CDF1 Mice at dose 1.20 mg/ kg measured as % inhibition of tumor; assay type: functional; conditions: Mus musculus
# [24] = DNA-cleaving ability expressed as % of closed circular pBR322 DNA cleaved at 10 uM conc 10 uM
# [25] = species on record: Rattus norvegicus; assay: Percent of the tissue bound conjugates isolated from incubation mixture containing rat microsomes; assay type: functional; in short: as §2
# [26] = tested on: MC-38; assay: Number of toxic deaths/number of mice in a group of non tumored mice treated in parallel with the tumor-bearing mice and observed for 100 days at a dose 0.30 mg/Kg; value given as 0/9; assay type: functional, Mus musculus; in short: as §5
# [27] = tested on: MC-38; assay: Mean survival time of treated / untreated group x100. (number of over 100-day survivors/number of total mice in the group) at a dose 0.60 mg/kg; assay type: functional, Mus musculus; conditions: dose 0.6 mg/kg; in short: as §3
# [28] = species on record: Rattus norvegicus; assay: Percent of the SAD isolated from incubation mixture containing tumor cell homogenate(T) after 7.7 min; assay type: functional; in short: as §2
# [29] = species on record: Rattus norvegicus; assay: Percent of the unidentified metabolites isolated from incubation mixture containing rat microsomes; assay type: functional; in short: as §2
# [30] = species on record: Rattus norvegicus; assay: The formation of adrenochrome from epinephrine in the absence of SOD(super oxide dismutase); assay type: functional; in short: as §7
# [31] = species on record: Mus musculus; assay: Percent of the SAD glucuronide and/or sulfate isolated from incubation mixture containing tumor cell homogenate(T) after 8.0, 10.5 min
# [32] = tested on: pBR322 plasmid DNA; assay: DNA-cleaving ability expressed as % of closed circular pBR322 DNA cleaved […]
# [33] = tested on: MC-38; assay: Activity against advanced carcinoma C38 Tumor in CDF1 Mice at dose 0.60 mg/ kg measured as % inhibition of tumor; assay type: functional; conditions: Mus musculus
# [34] = tested on: MC-38; assay: Number of toxic deaths/number of mice in a group of non tumored mice treated in parallel with the tumor-bearing mice and observed for 100 days at a dose 1. 20 mg/Kg; value given as 2/9; assay type: toxicity, cell-based; conditions: mouse, in vivo, 2400 h; in short: as §5
smiles,measurement,setting,value
Cc1c2oc3c(C)c4oc(CC(=O)NCCCCN)nc4c(C(=O)N[C@@H]4C(=O)N[C@H](C(C)C)C(=O)N5CCC[C@H]5C(=O)N(C)CC(=O)N(C)[C@@H](C(C)C)C(=O)O[C@@H]4C)c3nc-2c(C(=O)N[C@@H]2C(=O)N[C@H](C(C)C)C(=O)N3CCC[C@H]3C(=O)N(C)CC(=O)N(C)[C@@H](C(C)C)C(=O)O[C@@H]2C)c(N)c1=O,Activity,[1],58%
same,Activity,[2],8%
same,Activity,[3],10%
same,T/C,[4],170%
same,MST,[5],62
same,Activity,[6],5%
same,Toxic deaths,[7],1
same,IC50,[8],0.365 µM
same,Activity,[9],20%
same,optimal dose,[10],1 mg/kg
same,Activity,[11],65%
same,IC50,[12],0.065 µM
same,IC50,[13],0.43 µM
same,Adrenochrome formation,[14],Inhibited
same,ILS at 0.3 mg/kg,[15],114%
same,Activity,[16],50%
same,inhibition in vivo at 0.3 mg/kg,[17],80%
same,Activity,[18],10%
same,IC50,[19],0.055 µM
same,T/C,[20],231%
same,NADPH oxidation (nM min-1 (mg of protein)-1),[21],87.1
same,Activity,[22],5%
same,inhibition in vivo at 1.2 mg/kg,[23],94%
same,Activity,[24],40%
same,Activity,[25],5%
same,Toxic deaths,[26],0
same,T/C,[27],250%
same,Activity,[28],20%
same,Activity,[29],8%
same,Adrenochrome formation,[30],22.1 nM min-1 (mg of protein)-1
same,Activity,[31],40%
same,Activity,[32],45%
same,inhibition in vivo at 0.6 mg/kg,[33],93%
same,Toxic deaths,[34],2
